Data: ChEMBL document CHEMBL2093137, “WHO-TDR NTD Screening”
In brackets after ≈: the same amount, converted by molar mass.

What was measured:
Onchocerca lienalis = assay: WHO-TDR: Onchocerciasis; type: functional; parameters: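 at 12.5 µM on microfilariae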
Method in brief: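 Percent inhibition and IC50 describe activity against microfilariae of Onchocerca ochengi or Onchocerca lienalis, used as animal-pathogen substitutes for the human parasite. The compounds tested made up a 10,000-member diverse library from Life Chemicals.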

[1] = WHO-TDR: Cytotoxicity; type: toxicity, cell-based; conditions: human, MRC5 cells
Trypanosoma cruzi = assay: WHO-TDR: Chagas disease; type: functional, organism-based, Homo sapiens; conditions: MRC5
Method in brief: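 Following previously published standard procedures, with a reference drug as positive control, a whole-organism assay was run on Trypanosoma cruzi Tulahuen CL2 beta-galactosidase strain amastigotes inside MRC-5SV2 human lung fibroblast host cells. The 10,000 compounds tested formed a diverse Life Chemicals library filtered for drug-likeness and reactive groups. Results are expressed as IC50 for antiparasitic potency.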

Leishmania infantum = assay: WHO-TDR: Leishmaniasis; type: functional, organism-based, Mus musculus; conditions: Macrophage
Method in brief: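 IC50 values describe antiparasitic potency in this whole-organism screen. Leishmania infantum MHOM/MA(BE)/67 amastigotes were tested inside murine peritoneal macrophages against a 10,000-compound diverse Life Chemicals library. A reference drug served as positive control.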

Schistosoma mansoni = assay: WHO-TDR: Schistosomiasis; type: functional; parameters: concentration or dose not given beside the values
Method in brief: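 Percent inhibition and IC50 describe activity against whole Schistosoma mansoni worms of the Puerto Rican strain, tested as larvae and/or adults. The compounds screened were a diverse set of 10,000 from Life Chemicals, filtered for drug-likeness and reactive groups. Testing followed previously published standard procedures, with a reference drug as positive control.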

Brugia malayi = assay: WHO-TDR: Lymphatic Filariasis; type: functional; parameters: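 tested at 10 µM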
Method in brief: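 The screening set was a 10,000-compound diverse library from Life Chemicals, filtered for drug-likeness and for reactive groups. It was run against Brugia malayi microfilariae as whole organisms, using previously published standard procedures. Reference drugs acted as positive controls, and activity is reported both as percent inhibition and as IC50.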

[2] = tested on: Trypanosoma brucei brucei; assay: WHO-TDR: Human African Trypanosomiasis (HAT); type: functional, organism-based; conditions: Squib-427
Method in brief: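 Following previously published standard procedures, with reference drugs as positive controls, a whole-organism assay was run against bloodstream-form Trypanosoma brucei, Squib 427 strain. The compounds, 10,000 in all, came from a diverse Life Chemicals library filtered for drug-likeness and reactive groups. Reported values are IC50 for antiparasitic potency.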

Plasmodium falciparum K1 = assay: WHO-TDR: Malaria; type: functional, organism-based, Homo sapiens; conditions: Erythrocyte
Method in brief: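 Life Chemicals supplied the diverse library of 10,000 compounds, which had been filtered for drug-likeness and reactive groups. Each was screened against the K1 strain of Plasmodium falciparum at its intra-erythrocytic stage in human red blood cells, using previously published standard procedures and a reference drug as positive control. The table reports IC50 for antiplasmodial potency.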

IC50 (Leishmania infantum) [µg/mL] | IC50 [2] [µg/mL] | IC50 (Plasmodium falciparum K1) [µg/mL] | SMILES | % Inhibition (Onchocerca lienalis) [%] | IC50 [1] [µg/mL] | IC50 (Trypanosoma cruzi) [µg/mL] | % Inhibition (Schistosoma mansoni) [%] | % Inhibition (Brugia malayi) [%]
3.95 (≈ 12.7 µM) | 0.307 (≈ 0.983 µM) | 6.12 (≈ 19.6 µM) | Cc1cccc(-c2nc(CCNC(=O)c3ccco3)cs2)c1 | 0 | 4.35 (≈ 13.9 µM) | 2.46 (≈ 7.87 µM) | 0 | 0
> 12.2 | 0.422 (≈ 1.04 µM) | > 12.2 | COc1cccc(-n2ccnc2SCC(=O)Nc2ccccc2C(F)(F)F)c1 | 0 | > 12.2 | > 12.2 | 0 | 0
4.55 (≈ 10.5 µM) | 0.45 (≈ 1.04 µM) | 0.653 (≈ 1.51 µM) | Cc1cccc2sc(N(CCCN(C)C)C(=O)c3ccccc3Br)nc12 | 0 | 3.97 (≈ 9.18 µM) | 4.76 (≈ 11 µM) | 33.3 | –
5.53 (≈ 10.4 µM) | 5.59 (≈ 10.5 µM) | 3.44 (≈ 6.46 µM) | CN(C)CCCN(C(=O)c1ccc(S(=O)(=O)N(C)C2CCCCC2)cc1)c1nc2c(F)cccc2s1 | 0 | 3.08 (≈ 5.78 µM) | 5.16 (≈ 9.69 µM) | 0 | –
4.54 (≈ 10.5 µM) | 0.352 (≈ 0.817 µM) | 0.398 (≈ 0.923 µM) | CN(C)CCCN(C(=O)c1nc2ccccc2s1)c1nc2c(Cl)cccc2s1 | 0 | 0.526 (≈ 1.22 µM) | 0.239 (≈ 0.555 µM) | 33.3 | –
4.16 (≈ 10.6 µM) | 0.237 (≈ 0.605 µM) | 0.848 (≈ 2.16 µM) | CN(C)CCCN(C(=O)c1ccccc1F)c1nc2c(Cl)cccc2s1 | 13.3 | 3.81 (≈ 9.73 µM) | 4.41 (≈ 11.3 µM) | 0 | –
4.31 (≈ 9.71 µM) | 0.942 (≈ 2.12 µM) | 0.638 (≈ 1.44 µM) | CCN(CC)c1cc(C)nc(Nc2ccc(NC(=O)c3ccc(Br)o3)cc2)n1 | -1 | 2.91 (≈ 6.54 µM) | 0.344 (≈ 0.774 µM) | 66.7 | –
> 13.6 | 4.31 (≈ 9.49 µM) | 1.18 (≈ 2.6 µM) | CCNc1cc(C)nc(Nc2ccc(NS(=O)(=O)c3ccc4nc(C)sc4c3)cc2)n1 | 33.4 | 0.543 (≈ 1.19 µM) | 0.404 (≈ 0.889 µM) | 58.3 | –
> 10.5 | > 10.5 | > 10.5 | CCCS(=O)(=O)Nc1ccc(Nc2nc(C)cc(N(C)C)n2)cc1 | 0 | > 10.5 | 0.335 (≈ 0.959 µM) | 0 | –
4.27 (≈ 9.71 µM) | 0.429 (≈ 0.976 µM) | 0.357 (≈ 0.812 µM) | CCN(CC)c1cc(C)nc(Nc2ccc(NS(=O)(=O)c3ccc(C)cc3C)cc2)n1 | -1 | 1.51 (≈ 3.43 µM) | 0.324 (≈ 0.737 µM) | 100 | –
4.24 (≈ 9.71 µM) | > 13.1 | > 13.1 | CCS(=O)(=O)c1ccc(-c2cccc(NC(=O)c3cc(Cl)ccc3Cl)c2)nn1 | 0 | > 13.1 | > 13.1 | 100 | –
> 10.9 | 10.9 (≈ 30 µM) | > 10.9 | CS(=O)(=O)NCC(c1ccco1)S(=O)(=O)c1ccc(Cl)cc1 (configuration not stated) | 6.7 | > 10.9 | 0.513 (≈ 1.41 µM) | 0 | 33.33

More lines, now with the values behind:

SMILES | IC50 (Leishmania infantum) [µg/mL] | IC50 [2] [µg/mL] | IC50 (Plasmodium falciparum K1) [µg/mL] | % Inhibition (Onchocerca lienalis) [%] | IC50 [1] [µg/mL] | IC50 (Trypanosoma cruzi) [µg/mL] | % Inhibition (Schistosoma mansoni) [%] | % Inhibition (Brugia malayi) [%]
CN(C)CCCN(C(=O)CCSc1ccccc1)c1nc2cc3c(cc2s1)OCO3 | 0.466 (≈ 1.05 µM) | 2 (≈ 4.51 µM) | 3.42 (≈ 7.7 µM) | 0 | 3.54 (≈ 7.97 µM) | 0.416 (≈ 0.938 µM) | 0 | –
CN(C)CCCN(C(=O)CCOc1ccccc1)c1nc2c(F)cccc2s1 | 4.25 (≈ 10.6 µM) | 4.25 (≈ 10.6 µM) | 8.18 (≈ 20.4 µM) | 0 | 1.94 (≈ 4.83 µM) | 0.409 (≈ 1.02 µM) | 0 | –
CN(C)CCCN(C(=O)c1ccc(Br)s1)c1nc2cc3c(cc2s1)OCCO3 | 5.04 (≈ 10.4 µM) | 5.04 (≈ 10.4 µM) | 2.42 (≈ 5.02 µM) | 6.7 | 3.06 (≈ 6.35 µM) | 0.933 (≈ 1.93 µM) | 0 | –
Oc1ccc(Br)cc1/C=N/Nc1ncnc2[nH]cnc12 | 3.24 (≈ 9.71 µM) | 0.341 (≈ 1.02 µM) | 3.68 (≈ 11 µM) | -1 | 0.364 (≈ 1.09 µM) | 0.193 (≈ 0.579 µM) | 0 | 50
CN(C)CCCN(C(=O)Cc1ccccc1)c1nc2ccc(F)cc2s1 | 3.96 (≈ 10.7 µM) | 0.382 (≈ 1.03 µM) | 0.609 (≈ 1.64 µM) | 0 | 3.81 (≈ 10.3 µM) | 4.16 (≈ 11.2 µM) | 58.3 | –
CN(C)CCCN(C(=O)c1ccc2c(c1)CCCC2)c1nc2ccc(Br)cc2s1 | 0.791 (≈ 1.67 µM) | 0.483 (≈ 1.02 µM) | 1.16 (≈ 2.46 µM) | 0 | 2.1 (≈ 4.44 µM) | 3.21 (≈ 6.78 µM) | 66.7 | –
CN(C)CCCN(C(=O)CCOc1ccccc1)c1nc2cc3c(cc2s1)OCO3 | 0.451 (≈ 1.05 µM) | 4.51 (≈ 10.5 µM) | 1.72 (≈ 4.01 µM) | 0 | 3.34 (≈ 7.81 µM) | 0.433 (≈ 1.01 µM) | 75 | –
CCNc1cc(C)nc(Nc2ccc(NC(=O)CC3CCCC3)cc2)n1 | 3.43 (≈ 9.71 µM) | 3.39 (≈ 9.6 µM) | 2.4 (≈ 6.79 µM) | -1 | 3.23 (≈ 9.13 µM) | 0.299 (≈ 0.846 µM) | 66.7 | –
CCN(CC)c1cc(C)nc(Nc2ccc(NC(=O)c3cc4ccccc4oc3=O)cc2)n1 | > 13.3 | > 13.3 | 0.412 (≈ 0.929 µM) | 6.7 | > 13.3 | > 13.3 | 50 | –
CCOC(=O)c1c(NC(=O)C(C)n2c(-n3nc(C)cc3C)nc(CC)cc2=O)sc2c1CCC2 (configuration not stated) | 4.7 (≈ 9.71 µM) | 4.64 (≈ 9.6 µM) | 2.96 (≈ 6.11 µM) | 0 | > 14.5 | 0.57 (≈ 1.18 µM) | 0 | –
CCOC(=O)c1c(NC(=O)Cn2c(-n3nc(C)cc3C)nc(CC)cc2=O)sc2c1CCC2 | 4.56 (≈ 9.71 µM) | > 14.1 | 4.68 (≈ 9.97 µM) | 0 | > 14.1 | 0.749 (≈ 1.6 µM) | 0 | –
CCOC(=O)c1c(NC(=O)Cn2c(-n3nc(C)cc3C)nc(CC)cc2=O)sc2c1CCCCC2 | > 14.9 | > 14.9 | 4.44 (≈ 8.93 µM) | 0 | > 14.9 | 0.724 (≈ 1.45 µM) | 0 | –
COc1ccccc1NC(=O)Nc1nc(CC(=O)N2CCN(c3cccc(C(F)(F)F)c3)CC2)cs1 | > 15.6 | 3.43 (≈ 6.59 µM) | 4.27 (≈ 8.23 µM) | 0 | > 15.6 | 0.93 (≈ 1.79 µM) | 0 | –
CCN(CC)c1ccc(NC(=O)Cc2csc(NC(=O)c3cc(OC)cc(OC)c3)n2)c(C)c1 | 4.69 (≈ 9.71 µM) | 0.493 (≈ 1.02 µM) | 4.28 (≈ 8.87 µM) | 20 | > 14.5 | 1 (≈ 2.08 µM) | 0 | –
CCc1ccccc1-n1c(C)cn2c3c(=O)n(CC(C)C)c(=O)n(C)c3nc12 | > 11.4 | 0.342 (≈ 0.901 µM) | 3.29 (≈ 8.68 µM) | 20 | > 11.4 | > 11.4 | 0 | 0
O=C(CSc1ccc(-c2ccc(-n3cccn3)cc2)nn1)Nc1ccc2c(c1)OCO2 | 0.419 (≈ 0.971 µM) | > 12.9 | > 12.9 | 13.3 | > 12.9 | > 12.9 | 0 | 0
